The target of test [1] is T1, Delta-type opioid receptor (Rattus norvegicus, UniProt P33533). The test is described as follows: Inhibition of [3H]diprenorphine binding to rat Opioid receptor delta 1 expressed in C6 cells. The format is cell-based. In short, it runs like this: (§1)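 Competition binding with [3H]diprenorphine on rat MOR or DOR expressed in C6 cells and human KOR in CHO cells. Mean of three experiments, each in duplicate.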

The target of test [2] is Delta-type opioid receptor (Rattus norvegicus) (UniProt P33533). The test is described as follows: Antagonistic activity against rat opioid receptor delta 1 expressed in C6 cells in [35S]GTP gamma S assay. The format is functional, cell-based. In short, it runs like this:
(§2)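 Antagonism in [35S]GTPγS binding on membranes: rat MOR/DOR in C6 cells, human KOR in CHO cells. Agonist dose-response curves run with and without test ligand: DAMGO (MOR), SNC80 (DOR), U69593 (KOR). Ke = [antagonist]/(dose-ratio − 1), ± SEM. Three separate experiments.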

The target in test [3] is Mu-type opioid receptor (Rattus norvegicus) (UniProt P33535). The test can be described thus: Antagonistic activity against rat opioid receptor mu 1 expressed in C6 cells in [35S]GTP gamma S assay. It counts as functional, cell-based. In short, it runs like this: as §2
In general terms: Binding of GTPγS marks nucleotide exchange on a G protein.

The target in test [4] is T2, Kappa-type opioid receptor (Homo sapiens, UniProt P41145). The test can be described thus: Antagonistic activity against human opioid receptor kappa 1 expressed in CHO cells in [35S]GTP gamma S assay. It counts as functional, cell-based. In short, it runs like this: as §2
Test [5] has as its system Mus musculus. The test can be described thus: In vivo effective concentration for agonist activity in mouse tail withdrawal assay for antinociception after 24 hr of pre treatment with U-69,593 sc administration (32 mg/kg). The format is functional, organism-based. In short, it runs like this:
(§3)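 Mouse warm-water tail withdrawal, water at 50 °C. Agonist U69593 given sc, and its dose-response EC50 (mg/kg) determined. Pretreatment 1, 3, 18, 24 or 48 h before, sc at 10 or 32 mg/kg; or icv 10 nmol at 1, 24, 48 or 168 h before. Vehicle control at −1 h. Fold shift and its significance reported.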

Test [6] deals with T2, Kappa-type opioid receptor. The test is described as follows: Agonist activity against Opioid receptor kappa 1 expressed in CHO cells in [35S]-GTP-gamma S assay; No stimulation up to 10000 nM. The format is functional, cell-based.
Test [7] deals with T3, Mu-type opioid receptor (Rattus norvegicus, UniProt P33535). The test can be described thus: Agonist activity against Opioid receptor mu 1 expressed in C6 cells in [35S]-GTP-gamma S assay; No stimulation up to 10000 nM. It counts as functional, cell-based.
Test [8] concerns Mus musculus. The test is described as follows: In vivo effective concentration for agonist activity in mouse tail withdrawal assay for antinociception after 24 hr of pre treatment with U-69,593 icv administration (10 nmol). It counts as functional, organism-based. In short, it runs like this: as §3
Test [9] deals with T1, Delta-type opioid receptor. The test can be described thus: Agonist activity against Opioid receptor delta 1 expressed in C6 cells in [35S]-GTP-gamma S assay; No stimulation up to 10000 nM. The format is functional, cell-based.
The nature of test [10]: Relative binding affinity for rat Opioid receptor delta 1 and human Opioid receptor kappa 1.
Test [11] addresses Mu-type opioid receptor (Rattus norvegicus) (UniProt P33535). The test is described as follows: Stimulation of [35S]-GTP-gamma S binding to Opioid receptor mu 1 expressed in C6 cells. It counts as functional, cell-based.
The nature of test [12]: Relative binding affinity for rat Opioid receptor mu 1 and human Opioid receptor kappa 1.
For test [13], the system named is Mus musculus. The test is described as follows: In vivo effective concentration for agonist activity in mouse tail withdrawal assay for antinociception after 48 hr of pre treatment with U-69,593 sc administration (10 mg/kg). It counts as functional, organism-based. In short, it runs like this:
as §3

For test [14], the target named is T2, Kappa-type opioid receptor. The test can be described thus: Stimulation of [35S]-GTP-gamma S binding to Opioid receptor kappa 1 expressed in […] cells. The format is functional, cell-based.
Test [15] addresses T2, Kappa-type opioid receptor. The test is described as follows: Agonist activity against human Opioid receptor kappa 1 expressed in CHO cells in [35S]-GTP-gamma S binding assay. The format is functional, cell-based.
Test [16] deals with Mus musculus. The test can be described thus: In vivo effective concentration for agonist activity in mouse tail withdrawal assay for antinociception after 3h of pre treatment with U-69,593 sc administration (10 mg/kg). The format is functional, organism-based. In short, it runs like this: as §3
Test [17] concerns the target T3, Mu-type opioid receptor. The test can be described thus: Agonist activity against rat Opioid receptor mu 1 expressed in C6 cells in [35S]-GTP-gamma S binding assay. The format is functional, cell-based.
The subject of test [18] is Mus musculus. The test is described as follows: In vivo effective concentration for agonist activity in mouse tail withdrawal assay for antinociception after 1 hr of pre treatment with U-69,593 icv administration (10 nmol). The format is functional, organism-based. In short, it runs like this:
as §3

Test [19] addresses T2, Kappa-type opioid receptor. The test can be described thus: Inhibition of [3H]diprenorphine binding to human opioid receptor kappa 1 expressed in CHO cells. It counts as cell-based. In short, it runs like this:
as §1

Test [20] has as its system Mus musculus. The test is described as follows: In vivo effective concentration for agonist activity in mouse tail withdrawal assay for antinociception after 18 h of pre treatment with U-69,593 sc administration (10 mg/kg). It counts as functional, organism-based. In short, it runs like this:
as §3

The subject of test [21] is Mus musculus. The test is described as follows: In vivo effective concentration for agonist activity in mouse tail withdrawal assay for antinociception after 168h of pre treatment with U-69,593 icv administration (10 nmol). It counts as functional, organism-based. In short, it runs like this: as §3
In test [22] the test system is Mus musculus. The test can be described thus: In vivo effective concentration for agonist activity in mouse tail withdrawal assay for antinociception after 24 hr of pre treatment with U-69,593 sc administration (10 mg/kg). The format is functional, organism-based. In short, it runs like this: as §3
Test [23] relates to Mus musculus. The test is described as follows: In vivo effective concentration for agonist activity in mouse tail withdrawal assay for antinociception after 48 hr of pre treatment with U-69,593 icv administration (10 nmol). The format is functional, organism-based. In short, it runs like this: as §3
Test [24] has as its system Mus musculus. The test can be described thus: In vivo effective concentration for agonist activity in mouse tail withdrawal assay for antinociception after 1 hr of pre treatment with U-69,593 sc administration (10 mg/kg). The format is functional, organism-based. In short, it runs like this: as §3
Test [25] has as its target T3, Mu-type opioid receptor. The test can be described thus: Inhibition of [3H]diprenorphine binding to rat Opioid receptor mu 1 expressed in C6 cells. The format is cell-based. In short, it runs like this:
as §1

As usually defined, the Ki is the equilibrium dissociation constant of an inhibitor or competing ligand from its target.

Mu-type opioid receptor (Rattus norvegicus), sequence (P33535 whole entry): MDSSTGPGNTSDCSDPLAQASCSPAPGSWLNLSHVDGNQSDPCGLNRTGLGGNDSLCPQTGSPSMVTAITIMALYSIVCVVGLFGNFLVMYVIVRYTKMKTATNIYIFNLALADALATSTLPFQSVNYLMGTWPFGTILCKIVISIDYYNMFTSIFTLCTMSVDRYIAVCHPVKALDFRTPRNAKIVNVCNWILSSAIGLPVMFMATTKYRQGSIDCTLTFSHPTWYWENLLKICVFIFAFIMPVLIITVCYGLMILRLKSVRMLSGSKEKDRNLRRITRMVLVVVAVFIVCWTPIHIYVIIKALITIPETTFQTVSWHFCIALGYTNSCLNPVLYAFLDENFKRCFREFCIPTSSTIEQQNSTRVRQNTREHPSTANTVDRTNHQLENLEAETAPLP
T3 sequence (P33535 whole entry): as above
T1 sequence (P33533 whole entry): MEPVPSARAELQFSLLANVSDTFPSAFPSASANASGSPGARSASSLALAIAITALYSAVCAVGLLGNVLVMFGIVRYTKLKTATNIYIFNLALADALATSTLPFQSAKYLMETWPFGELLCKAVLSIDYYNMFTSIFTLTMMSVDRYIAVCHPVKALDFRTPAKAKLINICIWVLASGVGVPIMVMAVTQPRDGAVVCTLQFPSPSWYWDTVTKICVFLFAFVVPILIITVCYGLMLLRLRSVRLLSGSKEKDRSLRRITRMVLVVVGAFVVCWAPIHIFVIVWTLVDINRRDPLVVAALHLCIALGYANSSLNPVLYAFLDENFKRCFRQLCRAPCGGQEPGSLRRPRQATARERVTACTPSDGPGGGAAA
T2 sequence (P41145 whole entry): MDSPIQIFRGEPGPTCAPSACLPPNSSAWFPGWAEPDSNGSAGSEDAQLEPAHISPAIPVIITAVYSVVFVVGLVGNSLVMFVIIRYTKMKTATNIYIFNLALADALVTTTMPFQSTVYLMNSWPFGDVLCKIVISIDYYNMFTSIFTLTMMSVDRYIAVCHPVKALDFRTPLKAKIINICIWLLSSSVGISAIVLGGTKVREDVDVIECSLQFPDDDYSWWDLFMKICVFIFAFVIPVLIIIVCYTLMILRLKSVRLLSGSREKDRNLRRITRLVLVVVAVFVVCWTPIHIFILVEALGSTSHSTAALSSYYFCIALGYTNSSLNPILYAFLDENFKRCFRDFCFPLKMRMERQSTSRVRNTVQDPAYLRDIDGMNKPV
Delta-type opioid receptor (Rattus norvegicus), sequence (P33533 whole entry): as the sequence (P33533 whole entry) above

Take `Oc1ccc2c3c1O[C@H]1c4[nH]c5c(c4C[C@@]4(O)[C@@H](C2)N(CC2CC2)CC[C@]314)C[C@@]1(O)[C@H]2Cc3ccc(O)c4c3[C@@]1(CCN2CC1CC1)[C@H]5O4` [NORBINALTORPHIMINE]: in [1], the inhibition constant (Ki) is 5.8 nM. Besides, the values for the Ke in [2], in [3] and in test [4] were 5.17 nM, 2.38 nM and 0.11 nM, respectively. Also, the EC50 in the test on Mus musculus [5] was 22.7 mg/kg; in test [6] it was “Not Active”; on Mu-type opioid receptor [7], “Not Active”; in the test with Mus musculus [8], 31.8 mg/kg; in test [9], “Not Active”.

For `C[C@H]1c2c(c3c(n2Cc2ccccc2)[C@@H]2Oc4c(O)ccc5c4[C@@]24CCN(C)[C@H](C5)[C@]4(O)C3)CC2(O)[C@H]3Cc4ccc(O)c(O)c4[C@@]12CCN3C` (stereo partly specified), the Ratio in [10] was determined as 8; in test [12], 0.3. The compound also registered a Ke in [4] of 311 nM. Moreover, the Stimulation in test [11] came out at 54%.

Turning to `Oc1ccc2c3c1O[C@H]1c4c(c5c(n4Cc4ccccc4)[C@@H]4Oc6c(O)ccc7c6[C@@]46CCN(CC4CC4)[C@H](C7)[C@]6(O)C5)C[C@@]4(O)[C@@H](C2)N(CC2CC2)CC[C@]314`, the figures for the inhibition constant Ki (in test [1]; in [19]; at Mu-type opioid receptor [25]) were 8.6 nM, 0.7 nM and 10 nM, respectively. Moreover, the Ke in test [2] came to 13.3 nM; in test [3], 25.5 nM; in test [4], 0.26 nM. In addition, the EC50 with Mus musculus [13] came out at 9.9 mh/kg; in test [15], 1910 nM; in the test on Mus musculus [16], 2.1 mg/kg; at Mu-type opioid receptor [17], 187 nM; with Mus musculus [5] it was 5.7 mh/kg; in the test with Mus musculus [18] it was 49.1 mh/kg. The EC50 with Mus musculus [8] was 26.3 mh/kg; in the test on Mus musculus [20], 9 mg/kg; in the test on Mus musculus [21], 37 mh/kg; with Mus musculus [22] it was 4.4 mg/kg; in test [9], “Not Active”; in the test with Mus musculus [23] it was 74.2 mh/kg. The compound further returned an EC50 in the test with Mus musculus [24] of 2 mg/kg. Moreover, the Stimulation in [14] came to 29%; in test [11], 38%. The values for the Ratio in [10] and in test [12] were 12 and 14, respectively.

In the case of `CN1CC[C@]23c4c5ccc(O)c4O[C@H]2c2[nH]c4c(c2C[C@@]3(O)[C@H]1C5)C[C@@]1(O)[C@H]2Cc3ccc(O)c5c3[C@@]1(CCN2C)[C@H]4O5`, the inhibition constant Ki in test [1] came to 98.2 nM; in [19], 7.7 nM; on Mu-type opioid receptor [25], 63.6 nM. Besides, the Ratio in test [10] stood at 13; in test [12] it was 8. The compound also came in with a Ke in test [4] of 27 nM. Moreover, the EC50 was 1390 nM on Mu-type opioid receptor [17], “Not Active” in [6] and “Not Active” in [9]. This compound showed a Stimulation in test [11] of 66%.

Values taken from ChEMBL document CHEMBL1142711 (J Med Chem, 2005).
